Source: ChEMBL document CHEMBL1144353 (J Med Chem, 2005)

Key:
Rattus norvegicus [1] = experiment: Ratio of brain level and plasma level 2 hours after peroral dosing of 30 mg/kg in rats was determined; format: functional, organism-based; set-up: dose 30 mg/kg
Outline: (§1)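 Sprague-Dawley rats were dosed orally at 30 mg/kg and sampled at 2 h. Brain and plasma levels were measured in ng/mL, and B/P is the brain-to-plasma ratio.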

[2] = tested on: System L amino acid transporter (Cricetulus griseus); experiment: Inhibition of [3H]leucine uptake by L-amino acid transporter system in Chinese hamster ovary cells
[3] = Equilibrium dissociation constant for Voltage-gated calcium channel alpha2-delta subunit as inhibition of [3H]gabapentin binding to pig brain membranes; set-up: species or system Sus scrofa, Membrane
Outline: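 Pig cortical membranes (10-20 µg protein/well) with wheat germ agglutinin SPA beads and 30 nM [3H]gabapentin in 10 mM HEPES/10 mM MgSO4, pH 7.4, incubated overnight (15-24 h) at room temperature, then scintillation counted. Mean ± SEM, N = 4.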

Rattus norvegicus [4] = experiment: Brain levels 2 hours after peroral dosing of 30 mg/kg in rats was determined; format: functional; conditions: route oral; outline: as §1
Rattus norvegicus [5] = experiment: Plasma levels 2 hours after peroral dosing of 30 mg/kg in rats was determined; format: functional, organism-based; set-up: dose 30 mg/kg
Outline: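 Sprague-Dawley rats were given a single 30 mg/kg oral dose. Plasma was sampled 2 h after dosing, with brain levels taken at the same time point, and drug concentration is reported in ng/mL.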

[6] = Inhibition of [3H]leucine uptake into CHO cells; format: functional, cell-based, Cricetulus griseus
Outline: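 CHO-K1 monolayers (90-100% confluent) were washed twice for 20 min at 37 °C in Na+-free choline buffer. Cells were then exposed for 2 min at room temperature to 2 µCi/mL L-[3H]leucine with test compound, 10 mM to 300 nM in half-log steps, in duplicate. Controls were no drug and 10 mM L-leucine. Uptake was stopped with cold buffer washes and counted by scintillation. IC50 from nonlinear least-squares regression.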

SMILES	Ki [3] [µM]	IC50 ([6]; Cricetulus griseus, CHO, 2 min) [µM]	IC50 ([6]; cho) [µM]	other results
NCC1(C(=O)O)CC12CCCCC2 (stereo unspecified)	0.013	> 2490	–	B/P (Rattus norvegicus [1]): 0.054; IC50 [2]: > 2490 µM; Brain level (Rattus norvegicus [4]): 385 ng/mL; Plasma level (Rattus norvegicus [5]): 7070 ng/mL
CC(C)C1CC1(CN)C(=O)O (stereo unspecified)	0.34	> 8300	–	–
CCCC1(CCC)CC1(CN)C(=O)O (stereo unspecified)	0.2	> 2490	–	–
CC(C)CC1CC1(CN)C(=O)O (stereo in doubt)	0.037	–	> 8300	–
NCC1(C(=O)O)CC12CCC2 (stereo unspecified)	0.2	> 2490	–	–
CCC(CC)C1CC1(CN)C(=O)O (stereo in doubt; 12)	0.56	–	> 8300	–
CCC(CC)C1CC1(CN)C(=O)O (stereo in doubt)	0.63	–	> 2490	–
CC(C)CC1CC1(CN)C(=O)O (stereo in doubt; 36)	0.33	–	> 2490	–
NCC1(C(=O)O)CC12CCCC2 (stereo unspecified)	0.023	> 8300	–	–
NCC1(C(=O)O)CC1	> 10	> 8300	–	–
CC(C)C[C@H](CN)CC(=O)O [PREGABALIN]	–	–	–	IC50 [2]: 158 µM; Plasma level (Rattus norvegicus [5]): 19400 ng/mL
